Measured values as given in article PMC4071626 (MedChemComm, 2013).

Columns and labels:
Δ49N CHKA2 = Δ49N CHKA2 (Homo sapiens, UniProt P35790); assay: Lineweaver-Burk reaction kinetics against Δ49N CHKA2; format: biochemical; details: 0.1, 1 or 10 μM inhibitor; choline or ATP varied, the other kept at KM
Method in brief: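 Δ49N CHKA2 reaction kinetics run without inhibitor or with test compound at 0.1, 1 or 10 μM. Choline varied with ATP fixed at KM, or ATP varied with choline fixed at KM; double-reciprocal (Lineweaver–Burk) plots used to assign inhibition type versus each substrate.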

[1] = tested on: CHK reaction in HCT-116 cells; assay: Inhibition of [3H]PCho formation from [3H]Cho in whole HCT-116 cells; format: cell-based, human; details: HCT-116 cells incubated with [3H]Cho
Method in brief: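 HCT-116 cells incubated with [3H]Cho plus test compound over a range of concentrations; [3H]PCho formed from [3H]Cho measured to follow dose-dependent change in cellular choline phosphorylation.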

Chain of Δ49N CHKA2 (P35790 50-457 limits assumed, stated change not applied): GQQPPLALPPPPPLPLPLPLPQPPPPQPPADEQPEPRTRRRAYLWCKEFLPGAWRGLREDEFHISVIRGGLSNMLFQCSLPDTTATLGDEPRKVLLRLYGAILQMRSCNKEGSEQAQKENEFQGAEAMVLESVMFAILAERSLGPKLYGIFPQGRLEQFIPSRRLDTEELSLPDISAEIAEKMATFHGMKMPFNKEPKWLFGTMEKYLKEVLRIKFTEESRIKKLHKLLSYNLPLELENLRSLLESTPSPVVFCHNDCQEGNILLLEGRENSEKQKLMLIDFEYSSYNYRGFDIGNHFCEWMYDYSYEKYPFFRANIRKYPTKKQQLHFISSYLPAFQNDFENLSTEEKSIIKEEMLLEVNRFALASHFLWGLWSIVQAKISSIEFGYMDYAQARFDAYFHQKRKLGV

SMILES | Type of inhibition (Lineweaver-Burk plots) (Δ49N CHKA2) | Concentration above which [3H]PCho formation is inhibited >75% [1]
CN(C)c1cc[n+](CCCCCCCCCCCC[n+]2ccc(N(C)C)cc2)cc1.[Br-].[Br-] [Compound 8] | competitive with choline, but not with ATP | above 6.5 ± 4 μM
CN(C)c1cc[n+](CCCCCCCCCCCCn2cnc3c(N)ncnc32)cc1.[Br-] [Compound 12] | mixed type of inhibition | 
CN(C)c1cc[n+](CCCCCCCCCCCCCC[n+]2ccc(N(C)C)cc2)cc1.[Br-].[Br-] [Compound 13] |  | > 2.4 ± 1 µM
